Compound activity from PubChem.
Sampled rows, rich in hits. Any-hit rate of the full collection: about 1.4%.
Tb MetRS inh – Trypanosoma brucei MetRS inhibition; purified T. brucei MetRS, ATP depletion, Kinase-Glo luminescence; 360,000 compounds, 0.4% hits; inhibition, % at 11.9 µM; AID 624268;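 active = inhibition above a per-plate cutoff of the control wells' mean inhibition plus 3 SD, cut at about 5.5% in these data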
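Material: parasite MetRS enzyme / Replication: singlicate, one well per compound / Signal: luminescence of leftover ATP / Schedule: 2 h aminoacylation at 25 °C after 15 min preincubation / Medium: HEPES-MgCl2-KCl buffer plus DTT, spermine, BSA, pyrophosphatase / Doses: 11.9 µM single point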
HDAC3 inh – inhibitors of human histone deacetylase 3. O15379. recombinant HDAC3, fluorogenic peptide/trypsin coupled, fluorescence. inhibition, % at 8.3 µM. 320,000 compounds, 0.15% hits; in the data active = inhibition above about 26%, passing the limit was not always enough
Target sequence (O15379 whole entry, looked up): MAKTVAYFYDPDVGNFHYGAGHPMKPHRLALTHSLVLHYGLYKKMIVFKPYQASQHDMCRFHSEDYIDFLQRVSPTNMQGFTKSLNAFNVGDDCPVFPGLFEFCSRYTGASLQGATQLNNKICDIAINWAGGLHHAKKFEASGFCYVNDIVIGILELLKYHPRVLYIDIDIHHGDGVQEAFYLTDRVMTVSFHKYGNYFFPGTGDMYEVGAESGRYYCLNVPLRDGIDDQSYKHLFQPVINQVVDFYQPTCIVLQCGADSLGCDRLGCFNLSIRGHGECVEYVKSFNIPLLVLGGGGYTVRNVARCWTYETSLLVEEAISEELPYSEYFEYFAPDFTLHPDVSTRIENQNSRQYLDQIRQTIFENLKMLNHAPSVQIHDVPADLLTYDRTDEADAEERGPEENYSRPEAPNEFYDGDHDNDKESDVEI
CR mimetic SO – yeast age-related superoxide inhibition as caloric restriction mimetic. S. cerevisiae aged cells, superoxide DHE fluorescence; stronger effect = lower value. superoxide response (% of plate mean), % at 10 µM. 330,000 compounds, 0.18% hits;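 active = superoxide response under a set limit, about three screen SD below normal, cut at about 65% in these data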;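 note: yeast aged for seven days with compound at 30 °C before DHE staining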
IDE cell activ – boosts human insulin-degrading enzyme activity in HEK cells; 340,000 compounds, 0.073% hits; FAbeta-B cleavage, fluorescence polarization; 0% vehicle, 100% cell-free pure enzyme wells; AID 493087; activation, % at 5.96 µM;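 active = activation above the mean of all tested compounds plus 3 SD, set per screening campaign, cut at about 17% in these data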
Efflux pump inh – antifungal efflux pump inhibition, Nile Red retention | AID 485275 | inhibition, % at 10 µM | 330,000 compounds, 0.44% hits | S. cerevisiae Candida pump triplex;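 active = plate passing quality check with inhibition over a set limit, or well fluorescence over plate mean plus 4 SD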;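 note: Nile Red retained in pooled yeast measured as flow cytometry median fluorescence; higher means more Nile Red kept so more efflux inhibition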
IDE cell inh – cellular human IDE inhibition | P14735 | HEK cells, FAbetaB cleavage, fluorescence polarization | inhibition, % at 5.59 µM | 320,000 compounds, 0.41% hits | AID 434962;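 active = percent inhibition above the average of all tested compounds plus 3 SD, set per screening campaign, cut at about 16% in these data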;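 note: IDE supplied by intact live HEK cells; FP after avidin binding of uncleaved biotin substrate so inhibition keeps polarization high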
TbMetRS confirm – confirmation of Trypanosoma brucei MetRS inhibitors; shares compounds with Tb MetRS inh; T. brucei MetRS enzyme, luminescence (ATP depletion); inhibition, % at 11.9 µM; 1,400 compounds, 93% hits; in the data active = inhibition above about 7%
Jurkat tox – kills Jurkat cells in T. brucei MetRS counterscreen. shares compounds with Tb MetRS inh. inhibition, % at 8.3 µM. Jurkat cells viability, ATP luminescence. 1,400 compounds, 12% hits; in the data active = inhibition above about 15%
TbMetRS FP orth – orthogonal test for Trypanosoma brucei MetRS inhibitors; shares compounds with Tb MetRS inh; 1,400 compounds, 44% hits; purified T. brucei MetRS, fluorescence polarization; inhibition, % at 11.9 µM; in the data active = inhibition above about 17%
Large screens that a line does not name were inactive (follow-up assays come after a bar, where shown).

Cc1ccccc1Cn1cc(S(=O)(=O)c2ccc(C(C)C)cc2)c(=O)c2cc3c(cc21)OCO3	none
O=C(NC1CCCCC1)c1ccc(-n2cncn2)c([N+](=O)[O-])c1	Tb MetRS inh 24 | TbMetRS confirm 51 | Jurkat tox inactive | TbMetRS FP orth 28
CCOc1ccc(-n2c(SCC(=O)NCc3ccco3)nnc2-c2c[nH]c3ccccc23)cc1	Tb MetRS inh 12 | TbMetRS confirm 11 | Jurkat tox inactive | TbMetRS FP orth inactive
CCC(=O)Nc1ccc(NC(=S)NC(=O)c2oc3ccccc3c2C)cc1	none
Cc1ccc(Nc2cnn(C34CC5CC(CC(CC(=O)O)(C5)C3)C4)c(=O)c2Cl)cc1	none
COc1ccc(CNc2ncnc3c2[nH]c2ccccc23)cc1	Tb MetRS inh 88, IDE cell inh 60 (no result: IDE cell activ) | TbMetRS confirm 94 | Jurkat tox 24 | TbMetRS FP orth 73
C[C@H](NC(=O)CCCOc1ccc(Cl)cc1Cl)c1nnc2ccccn12	Tb MetRS inh 7.4 | TbMetRS confirm 16 | Jurkat tox inactive | TbMetRS FP orth inactive
CCOc1ccc2nc(SCC(=O)Nc3ccc4[nH]c(=O)[nH]c4c3)[nH]c2c1	none
O=C(CCCNC(=O)c1ccc(Cl)cc1)Nc1ccc(Br)cc1	Tb MetRS inh 9.1 | TbMetRS confirm 60 | Jurkat tox inactive | TbMetRS FP orth 43
COc1ccc(C(=O)c2ccccc2)c(OCC(=O)N(C)C)c1	HDAC3 inh inconclusive
O=C(CNC(=O)c1cccc(OC(F)F)c1)Nc1ccc(Cl)cc1	Tb MetRS inh 51 | TbMetRS confirm 70 | Jurkat tox inactive | TbMetRS FP orth 32
O=C(Nc1ccc(N2CCN(c3ncccc3C(F)(F)F)CC2)nc1)c1cccs1	none
Cc1cccc(NC(=O)CCNC(=O)c2ccc(Br)cc2)c1	Tb MetRS inh 31 | TbMetRS confirm 56 | Jurkat tox inactive | TbMetRS FP orth 70
O=C(NCc1nc2ccccc2[nH]1)C1=C[C@H](c2csc3ccccc23)C[C@H](OCc2ccc(CO)cc2)O1	Tb MetRS inh 58 | TbMetRS confirm 93 | Jurkat tox inactive | TbMetRS FP orth 62
COc1cccc(NC(=O)c2cc(OC)c(OC)c(OC)c2Br)c1	none
CC1(C)CC(=O)/C(=C\c2cccc([N+](=O)[O-])c2)C(C)(C)N1	none
O=C(NCC1CC1)c1ccc(Nc2nc3ccc(Br)cc3[nH]2)cc1	Tb MetRS inh 7.3 | TbMetRS confirm 46 | Jurkat tox inactive | TbMetRS FP orth 20
Cc1c(C(=O)N2CCN(c3ccc(F)cc3)CC2)sc2ncnc(N3CCN(c4ccccn4)CC3)c12	none
CC(C(=O)Nc1cccc([N+](=O)[O-])c1)n1nnc2ccccc21 (stereo unspecified)	Tb MetRS inh 20 | TbMetRS confirm 31 | Jurkat tox inactive | TbMetRS FP orth inactive
O=C(CN1CCN(CCC(=O)Nc2ccccc2F)CC1)Nc1ccc(Cl)cc1	Tb MetRS inh 6.4 | TbMetRS confirm inactive | Jurkat tox inactive | TbMetRS FP orth inactive
NC(c1csc(NC(=O)c2cccc(OC(F)(F)F)c2)n1)c1ccccc1Cl (stereo unspecified)	none (no result: HDAC3 inh, CR mimetic SO, IDE cell activ, Efflux pump inh, IDE cell inh)
O=C(CSc1nc(=O)n(Cc2ccccn2)c2c1CCC2)Nc1ccc(F)cc1F	none
O=C(NCc1ccco1)c1cccc(Nc2nc3ccc(Br)cc3[nH]2)c1	Tb MetRS inh 10, HDAC3 inh inconclusive | TbMetRS confirm 40 | Jurkat tox inactive | TbMetRS FP orth 32
Cc1ccc(C(CNC(=O)Nc2ccc(Cl)cc2)N2CCN(C)CC2)cc1 (stereo unspecified)	Tb MetRS inh 8.1 | TbMetRS confirm 30 | Jurkat tox inactive | TbMetRS FP orth inactive
COc1ccc(S(=O)(=O)NNC(=O)c2cc3cc4ccccc4nc3s2)cc1	Tb MetRS inh 5.8 | TbMetRS confirm 14 | Jurkat tox inactive | TbMetRS FP orth inactive
COc1ccc(OC)c(-n2c(SCC(N)=O)nnc2-c2c[nH]c3ccccc23)c1	Tb MetRS inh 9.7 | TbMetRS confirm 20 | Jurkat tox inactive | TbMetRS FP orth inactive
